Source: ChEMBL document CHEMBL1136233, “Bisphosphonates derived from fatty acids are potent inhibitors of Trypanosoma cruzi farnesyl pyrophosphate synthase” (Bioorg Med Chem Lett, 2003)

Tests used:
Trypanosoma cruzi [1] = assay: Inhibitory concentration against Trypanosoma cruzi (epimastigotes); format: functional, organism-based
How it was run: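 Epimastigote growth inhibition; IC50 values are the means of three experiments.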

Trypanosoma cruzi [2] = assay: Maximum inhibitory activity against Trypanosoma cruzi (amastigotes); format: functional
Trypanosoma cruzi [3] = assay: Inhibitory concentration against Trypanosoma cruzi (amastigotes); format: functional, organism-based
Trypanosoma cruzi [4] = assay: Maximum inhibitory activity against Trypanosoma cruzi (amastigotes)

Compound	IC50 (Trypanosoma cruzi [1])	IC50 (Trypanosoma cruzi [3]; Trypanosoma cruzi)	IC50 (Trypanosoma cruzi [3])	Inhibition (Trypanosoma cruzi [2])	Inhibition (Trypanosoma cruzi [4])
CCCC(P(=O)(O)O)P(=O)(O)O	> 100 µM	> 90 µM		28%	
CCCCCCC(P(=O)(OCC)OCC)P(=O)(OCC)OCC	> 50 µM				
CCCCCCCCC(P(=O)(OCC)OCC)P(=O)(OCC)OCC	> 50 µM	> 50 µM			
CCCC(P(=O)(OCC)OCC)P(=O)(OCC)OCC	> 70 µM	> 70 µM		27%	
CCCCCCCC(P(=O)(OCC)OCC)P(=O)(OCC)OCC	> 50 µM				
CCCCC(P(=O)(O)O)P(=O)(O)O	> 70 µM	> 70 µM			
CCCCCCC(P(=O)(O)O)P(=O)(O)O	> 70 µM	> 70 µM		47%	
CCCCCCCCCC(P(=O)(OCC)OCC)P(=O)(OCC)OCC	> 50 µM				
CCCCC(P(=O)(OCC)OCC)P(=O)(OCC)OCC	> 70 µM	> 50 µM			
CCOP(=O)(OCC)C(CC)P(=O)(OCC)OCC		> 70 µM			
CCC(P(=O)(O)O)P(=O)(O)O	> 100 µM	> 100 µM		21%	
CCCCCC(P(=O)(OCC)OCC)P(=O)(OCC)OCC	> 50 µM				
CCCC(O)(P(=O)(O)O)P(=O)(O)O	> 70 µM				
CCCCCC(P(=O)(O)O)P(=O)(O)O	> 70 µM				

Continued, in another order:

IC50 (Trypanosoma cruzi [1])	IC50 (Trypanosoma cruzi [3]; Trypanosoma cruzi)	IC50 (Trypanosoma cruzi [3])	Compound	Inhibition (Trypanosoma cruzi [2])	Inhibition (Trypanosoma cruzi [4])
	> 70 µM		CCCCCCCCCCCCCC(O)(P(=O)(O)O)P(=O)(O)O	10%	
> 70 µM			CCCCCCCCC(P(=O)(O)O)P(=O)(O)O		
> 70 µM	> 70 µM		CCCCCCCC(P(=O)(O)O)P(=O)(O)O	49%	
> 70 µM	> 70 µM		CCCCCCCC(O)(P(=O)(O)O)P(=O)(O)O		41%
		18.1 µM	CCCCCCC(O)(P(=O)(O)O)P(=O)(O)O		
> 70 µM			CCCCCCCCCC(O)(P(=O)(O)O)P(=O)(O)O		
> 70 µM	> 70 µM		CCCCCC(O)(P(=O)(O)O)P(=O)(O)O		34%
> 70 µM			CCCCCCCCCC(P(=O)(O)O)P(=O)(O)O		
> 70 µM			CCCCCCCCC(O)(P(=O)(O)O)P(=O)(O)O		
